According to ChEMBL document CHEMBL1140675, “Discovery of a novel class of benzazepinone Na(v)1.7 blockers: potential treatments for neuropathic pain” (Bioorg Med Chem Lett, 2007):

Experiments:
hERG (KCNH2) = hERG (KCNH2) (Homo sapiens, UniProt Q12809); assay: Displacement of [35S]-MK0499 from human ERG receptor expressed in HEK293 cells at 10 uM; format: cell-based; settings: HEK293 cells expressing human ERG, probe [35S]-MK0499
Outline: (§1)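 Binding assay measuring displacement of radiolabelled ligand (35S-MK-0499 for hERG; 3H-diltiazem for Cav1.2); % inhibition at 10 µM test compound.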

[1] = biological target: T1, Sodium channel protein type 9 subunit alpha (Homo sapiens, UniProt Q15858); assay: Blockade of human Nav1.7 by FRET assay
Outline: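 Functional membrane-potential assay of channel block on human Nav1.7; read-out is FRET between two membrane-associated dyes; IC50 in nM.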

[2] = biological target: Cav1.2 (L-type calcium channel subunit alpha-1C) (Homo sapiens, UniProt Q13936); assay: Displacement of [3H]diltiazem from human Cav1.2 expressed in HEK293 cells at 10 uM; format: cell-based; settings: HEK293 cells expressing human Cav1.2, probe [3H]diltiazem; outline: as §1
[3] = Bioavailability in rat at 3.0 mg/kg, po; format: ADME, organism-based; settings: in vivo
[4] = Cmax in rat at 1.0 mg/kg, iv or 3.0 mg/kg, po; format: ADME, organism-based; settings: in vivo
[5] = Plasma clearance in rat at 1.0 mg/kg, iv or 3.0 mg/kg, po; format: ADME, organism-based
[6] = Half life in rat at 1.0 mg/kg, iv or 3.0 mg/kg, po; format: ADME, organism-based; settings: in vivo
[7] = Bioavailability in dog at 1.5 mg/kg, po; format: ADME, organism-based, Canis lupus familiaris; settings: in vivo
[8] = Cmax in dog at 0.38 mg/kg, iv or 1.5 mg/kg, po; format: ADME, organism-based, Canis lupus familiaris; settings: in vivo
[9] = Plasma clearance in dog at 0.38 mg/kg, iv or 1.5 mg/kg, po; format: ADME, organism-based, Canis lupus familiaris
[10] = Half life in dog at 0.38 mg/kg, iv or 1.5 mg/kg, po; format: ADME, organism-based, Canis lupus familiaris; settings: in vivo
[11] = biological target: T1, Sodium channel protein type 9 subunit alpha; assay: Binding affinity at human inactive state Nav1.7 by whole cell electrophysiology
Rattus norvegicus [12] = assay: Blockade of spontaneous neuronal firing in rat peripheral axotomy model at 2 mg/kg, iv after 30 mins; format: functional; settings: 0.5 h
Outline: (§2)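 Iv infusion given after baseline spontaneous firing frequency was established; firing frequency then recorded for 60 min post-dose, with % inhibition at 10, 30 and 60 min; n = 6.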

Rattus norvegicus [13] = assay: Blockade of spontaneous neuronal firing in rat peripheral axotomy model at 2 mg/kg, iv after 10 mins; format: functional; outline: as §2
Rattus norvegicus [14] = assay: Blockade of spontaneous neuronal firing in rat peripheral axotomy model at 2 mg/kg, iv after 60 mins; format: functional; settings: 1 h; outline: as §2
Rattus norvegicus [15] = assay: Reversal of allodynia in rat spinal nerve ligation model at 10 mg/kg, po after 2 hrs; format: functional
Outline: (§3)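 L5 spinal nerve ligated and transected in rats to induce neuropathy; tactile allodynia measured with calibrated Von Frey filaments before and 1 week after surgery. Rats with significant allodynia were dosed orally and % reversal of allodynia determined at 2 and 4 h post-dose; n = 8.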

Rattus norvegicus [16] = assay: Reversal of allodynia in rat spinal nerve ligation model at 10 mg/kg, po after 4 hrs; format: functional; outline: as §3
[17] = biological target: Voltage-dependent L-type calcium channel subunit alpha-1C (Homo sapiens, UniProt Q13936); assay: Displacement of [3H]diltiazem from human Cav1.2 expressed in HEK293 cells; format: cell-based
Outline: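 Cav1.2 binding assay measuring displacement of 3H-diltiazem.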

Chain of hERG (KCNH2) (Q12809 whole entry): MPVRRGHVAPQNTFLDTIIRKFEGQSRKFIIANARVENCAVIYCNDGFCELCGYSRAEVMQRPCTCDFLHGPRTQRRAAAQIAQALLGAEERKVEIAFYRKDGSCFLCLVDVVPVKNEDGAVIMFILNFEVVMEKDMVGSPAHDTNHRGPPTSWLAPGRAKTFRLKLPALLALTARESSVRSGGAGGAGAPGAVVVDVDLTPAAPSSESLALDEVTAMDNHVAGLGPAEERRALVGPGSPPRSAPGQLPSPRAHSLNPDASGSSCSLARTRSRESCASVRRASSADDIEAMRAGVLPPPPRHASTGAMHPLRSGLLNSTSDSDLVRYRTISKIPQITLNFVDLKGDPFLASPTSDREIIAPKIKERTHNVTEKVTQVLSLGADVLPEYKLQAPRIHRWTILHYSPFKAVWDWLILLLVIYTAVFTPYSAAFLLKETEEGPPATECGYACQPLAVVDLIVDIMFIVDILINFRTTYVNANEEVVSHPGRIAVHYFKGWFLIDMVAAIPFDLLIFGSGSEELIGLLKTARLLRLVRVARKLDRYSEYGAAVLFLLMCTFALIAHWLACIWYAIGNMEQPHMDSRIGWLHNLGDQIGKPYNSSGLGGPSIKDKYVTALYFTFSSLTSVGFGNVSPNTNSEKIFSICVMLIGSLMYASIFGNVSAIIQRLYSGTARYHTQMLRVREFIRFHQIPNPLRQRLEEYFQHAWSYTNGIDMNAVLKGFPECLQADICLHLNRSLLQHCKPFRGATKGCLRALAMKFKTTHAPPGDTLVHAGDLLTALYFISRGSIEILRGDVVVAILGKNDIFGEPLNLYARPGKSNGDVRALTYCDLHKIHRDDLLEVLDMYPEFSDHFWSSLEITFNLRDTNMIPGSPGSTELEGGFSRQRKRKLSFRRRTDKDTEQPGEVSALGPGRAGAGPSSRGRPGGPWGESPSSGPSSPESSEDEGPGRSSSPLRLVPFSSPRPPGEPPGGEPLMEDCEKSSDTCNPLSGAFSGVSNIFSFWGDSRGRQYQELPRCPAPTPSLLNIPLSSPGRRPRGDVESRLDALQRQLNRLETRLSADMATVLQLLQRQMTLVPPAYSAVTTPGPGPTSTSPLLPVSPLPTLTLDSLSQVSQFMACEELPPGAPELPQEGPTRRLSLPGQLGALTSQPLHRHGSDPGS
Chain of Cav1.2 (L-type calcium channel subunit alpha-1C) (Q13936 whole entry): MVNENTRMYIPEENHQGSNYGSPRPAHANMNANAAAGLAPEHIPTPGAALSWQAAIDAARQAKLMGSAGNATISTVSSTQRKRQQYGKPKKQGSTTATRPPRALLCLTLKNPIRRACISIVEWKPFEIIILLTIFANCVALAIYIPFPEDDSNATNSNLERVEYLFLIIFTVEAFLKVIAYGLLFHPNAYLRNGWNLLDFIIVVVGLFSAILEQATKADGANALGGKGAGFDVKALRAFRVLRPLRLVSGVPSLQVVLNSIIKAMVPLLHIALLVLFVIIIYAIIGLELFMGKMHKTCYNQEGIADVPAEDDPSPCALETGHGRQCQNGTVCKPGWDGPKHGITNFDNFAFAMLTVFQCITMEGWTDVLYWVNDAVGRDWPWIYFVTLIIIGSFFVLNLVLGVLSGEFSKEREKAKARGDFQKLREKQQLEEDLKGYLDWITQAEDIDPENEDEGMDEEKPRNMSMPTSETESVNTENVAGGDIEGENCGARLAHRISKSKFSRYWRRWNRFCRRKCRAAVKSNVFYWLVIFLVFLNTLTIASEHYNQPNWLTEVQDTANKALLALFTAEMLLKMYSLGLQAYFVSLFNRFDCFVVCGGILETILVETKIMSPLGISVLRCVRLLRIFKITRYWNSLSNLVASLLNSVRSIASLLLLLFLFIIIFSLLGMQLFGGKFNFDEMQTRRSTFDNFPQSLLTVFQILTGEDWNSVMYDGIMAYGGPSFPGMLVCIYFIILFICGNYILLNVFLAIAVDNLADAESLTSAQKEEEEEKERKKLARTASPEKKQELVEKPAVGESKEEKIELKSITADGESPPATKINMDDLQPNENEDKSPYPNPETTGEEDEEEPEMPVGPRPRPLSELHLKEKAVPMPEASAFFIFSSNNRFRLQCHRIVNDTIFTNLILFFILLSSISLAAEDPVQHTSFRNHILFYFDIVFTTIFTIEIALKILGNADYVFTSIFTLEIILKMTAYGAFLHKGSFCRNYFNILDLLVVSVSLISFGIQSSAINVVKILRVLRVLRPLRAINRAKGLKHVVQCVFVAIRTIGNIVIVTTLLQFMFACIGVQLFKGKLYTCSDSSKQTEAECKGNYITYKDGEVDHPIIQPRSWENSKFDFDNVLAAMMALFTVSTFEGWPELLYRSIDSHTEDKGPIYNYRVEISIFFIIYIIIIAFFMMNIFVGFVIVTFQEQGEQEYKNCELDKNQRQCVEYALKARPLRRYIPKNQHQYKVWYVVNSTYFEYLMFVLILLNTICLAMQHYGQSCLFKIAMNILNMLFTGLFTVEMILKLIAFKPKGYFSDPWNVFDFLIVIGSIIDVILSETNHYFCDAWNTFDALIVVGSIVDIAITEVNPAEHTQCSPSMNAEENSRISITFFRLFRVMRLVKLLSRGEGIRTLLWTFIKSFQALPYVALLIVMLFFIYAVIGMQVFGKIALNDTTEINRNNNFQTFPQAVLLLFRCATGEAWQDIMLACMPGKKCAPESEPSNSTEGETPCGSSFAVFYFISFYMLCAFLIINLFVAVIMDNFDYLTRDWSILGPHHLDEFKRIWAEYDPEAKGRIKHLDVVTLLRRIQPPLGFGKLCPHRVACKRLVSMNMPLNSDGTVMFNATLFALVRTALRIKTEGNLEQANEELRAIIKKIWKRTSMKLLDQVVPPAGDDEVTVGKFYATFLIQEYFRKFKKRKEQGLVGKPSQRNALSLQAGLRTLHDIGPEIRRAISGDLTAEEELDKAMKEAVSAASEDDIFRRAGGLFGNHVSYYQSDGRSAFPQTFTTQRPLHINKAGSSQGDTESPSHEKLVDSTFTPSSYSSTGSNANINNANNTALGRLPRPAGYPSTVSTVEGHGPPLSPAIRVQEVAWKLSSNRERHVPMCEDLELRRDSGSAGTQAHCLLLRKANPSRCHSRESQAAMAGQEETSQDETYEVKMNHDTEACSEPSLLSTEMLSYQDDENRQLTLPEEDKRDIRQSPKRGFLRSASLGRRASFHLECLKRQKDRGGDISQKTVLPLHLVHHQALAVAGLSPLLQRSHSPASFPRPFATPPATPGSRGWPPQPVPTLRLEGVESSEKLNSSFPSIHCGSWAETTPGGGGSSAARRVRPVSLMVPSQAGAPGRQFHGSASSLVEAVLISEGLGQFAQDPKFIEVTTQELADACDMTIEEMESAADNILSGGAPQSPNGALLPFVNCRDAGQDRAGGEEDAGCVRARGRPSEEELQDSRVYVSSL
Chain of Voltage-dependent L-type calcium channel subunit alpha-1C (Q13936 whole entry): as above

## CC(C)(C)OC(=O)N[C@H](Cc1ccccc1)C(=O)N[C@@H]1CCc2ccccc2N(CC2CC2)C1=O
hERG (KCNH2)
  inhibition at 10 µM: 15%
[1]
  IC50: 78 nM

## CN1C(=O)[C@H](NC(=O)[C@@H](Cc2cccnc2)NC(=O)OC(C)(C)C)N=C(c2ccccc2)c2ccccc21
[1]
  IC50: 978 nM

## CC(C)N1C(=O)[C@H](NC(=O)[C@@H](Cc2cc(F)ccc2F)NC(=O)OC(C)(C)C)CCc2ccccc21
hERG (KCNH2)
  inhibition at 10 µM: 6%
[2]
  inhibition at 10 µM: 24%
[1]
  IC50: 23 nM

## CN1C(=O)[C@H](NC(=O)[C@@H](Cc2cscn2)NC(=O)OC(C)(C)C)N=C(c2ccccc2)c2ccccc21
[1]
  IC50: 684 nM

## CC(C)N1C(=O)[C@H](NC(=O)[C@@H](Cc2cccc(F)c2C(F)(F)F)NC(=O)OC(C)(C)C)CCc2ccccc21
hERG (KCNH2)
  inhibition at 10 µM: 39%
[2]
  inhibition at 10 µM: 87%
[1]
  IC50: 65 nM

## CN1C(=O)[C@H](NC(=O)[C@@H](Cc2ccccc2)NC(=O)OCc2ccccc2)N=C(c2ccccc2)c2ccccc21
[1]
  IC50: 150 nM

## CN1C(=O)[C@H](NC(=O)[C@@H](Cc2ccccc2)NC(=O)OC(C)(C)C)N=C(c2ccccc2)c2ccccc21
[1]
  IC50: 125 nM

## CN1C(=O)[C@H](NC(=O)[C@H](N)Cc2ccccc2)N=C(c2ccccc2)c2ccccc21
[1]
  IC50: > 1000 nM

## CC(C)N1C(=O)[C@H](NC(=O)[C@@H](Cc2c(F)cccc2C(F)(F)F)NC(=O)OC(C)(C)C)CCc2ccccc21
hERG (KCNH2)
  inhibition at 10 µM: 43%
[2]
  inhibition at 10 µM: 81%
[3]
  bioavailability: 28%
[4]
  Cmax: 330 nM
[5]
  clearance: 32 mL/min/kg
[6]
  half-life: 2.5 h
[1]
  IC50: 32 nM

## CC(C)N1C(=O)[C@H](NC(=O)[C@@H](Cc2ccccc2F)NC(=O)OC(C)(C)C)CCc2ccccc21
hERG (KCNH2)
  inhibition at 10 µM: 8%
[2]
  inhibition at 10 µM: 11%
[3]
  bioavailability: 14%
[4]
  Cmax: 100 nM
[5]
  clearance: 41 mL/min/kg
[6]
  half-life: 1.5 h
[1]
  IC50: 44 nM

## CN1C(=O)[C@H](NC(=O)[C@@H](Cc2ccc(F)cc2)NC(=O)OC(C)(C)C)N=C(c2ccccc2)c2ccccc21
[1]
  IC50: 71 nM

## CC(C)(C)OC(=O)N[C@H](Cc1ccccc1)C(=O)N[C@@H]1CCc2ccccc2N(CC(F)(F)F)C1=O
hERG (KCNH2)
  inhibition at 10 µM: 16%
[1]
  IC50: 150 nM

## CC(C)(C)OC(=O)N[C@@H](CN[C@@H]1CCc2ccccc2N(CC(F)(F)F)C1=O)Cc1ccccc1
hERG (KCNH2)
  inhibition at 10 µM: 79%
[1]
  IC50: 885 nM

## CN1C(=O)[C@H](NC(=O)[C@@H](Cc2ccccc2)NC(=O)OC(C)(C)C)CCc2ccccc21
[1]
  IC50: 192 nM

## CC(C)N1C(=O)[C@H](NC(=O)[C@@H](Cc2ccccc2OC(F)(F)F)NC(=O)OC(C)(C)C)CCc2ccccc21
hERG (KCNH2)
  inhibition at 10 µM: 18%
[3]
  bioavailability: 24%
[7]
  bioavailability: 9%
[4]
  Cmax: 300 nM
[8]
  Cmax: 70 nM
[5]
  clearance: 24 mL/min/kg
[9]
  clearance: 15 mL/min/kg
[6]
  half-life: 2.3 h
[10]
  half-life: 4.2 h
[11]
  Ki: 40 nM
Rattus norvegicus [12]
  inhibition in vivo at 2 mg/kg: 100%
Rattus norvegicus [13]
  inhibition in vivo at 2 mg/kg: 100%
Rattus norvegicus [14]
  inhibition in vivo at 2 mg/kg: 93%
Rattus norvegicus [15]
  Activity: 43%
Rattus norvegicus [16]
  Activity: 40%
[17]
  IC50: 3500 nM
[1]
  IC50: 35 nM

## CC(C)N1C(=O)[C@H](NC(=O)[C@@H](Cc2ccc(F)cc2)NC(=O)OC(C)(C)C)CCc2ccccc21
hERG (KCNH2)
  inhibition at 10 µM: 0%
[2]
  inhibition at 10 µM: 0%
[1]
  IC50: 98 nM

## CN1C[C@H](NC(=O)[C@@H](Cc2ccccc2)NC(=O)OC(C)(C)C)CCc2ccccc21
hERG (KCNH2)
  inhibition at 10 µM: 28%
[1]
  IC50: > 1000 nM

## CN1C(=O)[C@H](NC(=O)CCc2ccccc2)N=C(c2ccccc2)c2ccccc21
[1]
  IC50: > 1000 nM

## CN1C(=O)[C@H](NC(=O)[C@@H](Cc2ccccc2)NCCC(C)(C)C)N=C(c2ccccc2)c2ccccc21
[1]
  IC50: > 1000 nM

## CC(C)N1C(=O)[C@H](NC(=O)[C@H](Cc2ccccc2OC(F)(F)F)NC(=O)OC(C)(C)C)CCc2ccccc21
hERG (KCNH2)
  inhibition at 10 µM: 0%
[1]
  IC50: 214 nM

## CN1C(=O)[C@H](NC(=O)[C@@H](CC2CCCCC2)NC(=O)OC(C)(C)C)N=C(c2ccccc2)c2ccccc21
[1]
  IC50: > 1000 nM

## CC(C)N1C(=O)[C@H](NC(=O)[C@@H](Cc2ccccc2C(F)(F)F)NC(=O)OC(C)(C)C)CCc2ccccc21
hERG (KCNH2)
  inhibition at 10 µM: 34%
[3]
  bioavailability: 35%
[4]
  Cmax: 300 nM
[5]
  clearance: 50 mL/min/kg
[6]
  half-life: 2.1 h
[1]
  IC50: 137 nM

## CC(C)(C)OC(=O)N[C@H](Cc1ccccc1)C(=O)N[C@@H]1CCc2ccccc2N(CC(F)(F)F)C1
hERG (KCNH2)
  inhibition at 10 µM: 40%
[1]
  IC50: 145 nM

## CN1C(=O)[C@H](NC(=O)[C@@H](Cc2cnc[nH]2)NC(=O)OC(C)(C)C)N=C(c2ccccc2)c2ccccc21
[1]
  IC50: > 1000 nM

## CN1C(=O)[C@H](NC(=O)[C@@H](Cc2ccccc2)NC(=O)C2CC2)N=C(c2ccccc2)c2ccccc21
[1]
  IC50: > 1000 nM

## CC(C)N1C(=O)[C@H](NC(=O)[C@@H](Cc2c(F)cccc2F)NC(=O)OC(C)(C)C)CCc2ccccc21
hERG (KCNH2)
  inhibition at 10 µM: 4%
[2]
  inhibition at 10 µM: 36%
[1]
  IC50: 14 nM

## CN1C(=O)[C@H](NC(=O)[C@H](NC(=O)OC(C)(C)C)c2ccccc2)N=C(c2ccccc2)c2ccccc21
[1]
  IC50: 375 nM

## COC(=O)N[C@H](Cc1ccccc1)C(=O)N[C@@H]1N=C(c2ccccc2)c2ccccc2N(C)C1=O
[1]
  IC50: > 1000 nM

## CC(C)N1C(=O)[C@H](NC(=O)[C@@H](Cc2cccc(C(F)(F)F)c2)NC(=O)OC(C)(C)C)CCc2ccccc21
hERG (KCNH2)
  inhibition at 10 µM: 15%
[2]
  inhibition at 10 µM: 19%
[1]
  IC50: 295 nM

## CC(C)N1C(=O)[C@@H](NC(=O)[C@@H](Cc2ccccc2OC(F)(F)F)NC(=O)OC(C)(C)C)CCc2ccccc21
hERG (KCNH2)
  inhibition at 10 µM: 20%
[3]
  bioavailability: 15%
[4]
  Cmax: 140 nM
[5]
  clearance: 55 mL/min/kg
[6]
  half-life: 2.1 h
[17]
  IC50: 1730 nM
[1]
  IC50: 32 nM

## CN1CCCC[C@@H](NC(=O)[C@@H](Cc2ccccc2)NC(=O)OC(C)(C)C)C1=O
[1]
  IC50: > 1000 nM

## CC(C)S(=O)(=O)N[C@H](Cc1ccccc1)C(=O)N[C@@H]1N=C(c2ccccc2)c2ccccc2N(C)C1=O
[1]
  IC50: > 1000 nM

## CN1C(=O)[C@H](NC(=O)[C@@H](Cc2ccccc2)NC(=O)C(C)(C)C)N=C(c2ccccc2)c2ccccc21
[1]
  IC50: 380 nM

## CC(C)N1C(=O)[C@H](NC(=O)[C@@H](Cc2ccc(C(F)(F)F)cc2)NC(=O)OC(C)(C)C)CCc2ccccc21
[1]
  IC50: > 1000 nM

## CN1C(=O)[C@H](NC(=O)[C@@H](CCc2ccccc2)NC(=O)OC(C)(C)C)N=C(c2ccccc2)c2ccccc21
[1]
  IC50: 238 nM

## CN1C(=O)[C@H](NC(=O)[C@@H](Cc2ccccc2)NS(=O)(=O)c2ccccc2)N=C(c2ccccc2)c2ccccc21
[1]
  IC50: > 1000 nM

## CN1C(=O)[C@H](NC(=O)[C@@H](Cc2ccccc2)NS(C)(=O)=O)N=C(c2ccccc2)c2ccccc21
[1]
  IC50: > 1000 nM

## CC(C)N1C(=O)[C@H](NC(=O)[C@@H](Cc2cccc(F)c2)NC(=O)OC(C)(C)C)CCc2ccccc21
hERG (KCNH2)
  inhibition at 10 µM: 8%
[2]
  inhibition at 10 µM: 0%
[1]
  IC50: 9 nM

## CN1C(=O)[C@H](NC(=O)[C@@H](Cc2ccccc2)NC(=O)C23CC4CC(CC(C4)C2)C3)N=C(c2ccccc2)c2ccccc21
[1]
  IC50: 420 nM

## CN1C(=O)[C@H](NC(=O)[C@@H](Cc2ccccc2F)NC(=O)OC(C)(C)C)N=C(c2ccccc2)c2ccccc21
[1]
  IC50: 87 nM

## CC(C)N1C(=O)[C@H](NC(=O)[C@@H](Cc2ccccc2)NC(=O)OC(C)(C)C)CCc2ccccc21
hERG (KCNH2)
  inhibition at 10 µM: 6%
[1]
  IC50: 45 nM

## C[C@@H](NC(=O)OC(C)(C)C)C(=O)N[C@@H]1N=C(c2ccccc2)c2ccccc2N(C)C1=O
[1]
  IC50: > 1000 nM

## CN1C(=O)[C@H](NC(=O)[C@@H](Cc2ccccc2)N(C)C(=O)OC(C)(C)C)N=C(c2ccccc2)c2ccccc21
[1]
  IC50: > 1000 nM
